Shown is part of a subset that was picked to be rich in hits.
Lung fibro prol – blocks proliferation of human lung fibroblasts; LL 47 human lung fibroblast viability, ATP luminescence; active compounds read low; viability, % at 10 µM; 85,000 compounds, 1.1% hits; AID 719;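 active means viability at or below 50% in the single dose screen; inactive means viability above 50%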;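 further: compound exposure lasted 72 h before the ATP readout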
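Material: human lung fibroblast line LL 47, low passage; Evaluation: viability percentage against median untreated-cell control; Buffer or medium: 15% FBS in IMEM; Incubation: 72 h compound exposure at 37 °C after overnight plating; Dosing: 0.1% DMSO in all compound wells; Measured by: CellTiter-Glo luminescence.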
HCT116 bCat-KO – beta-catenin-lacking colon tumor cell growth suppression | HCT116 beta-catenin knockout viability, CellTiter-Glo, 60 h; active compounds read low | viability, % at 10 µM | 140,000 compounds, 1.5% hits;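 active means viability at or under a set limit, the compound median less 4 SD, cut at about 6% in these data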
HCT116 PTEN-null – PTEN-deleted cell growth suppression | HCT116 PTEN-null viability, CellTiter-Glo, 60 h; active compounds read low | viability, % at 10 µM | 140,000 compounds, 1.2% hits | AID 827;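 active means viability at or below a set limit, 4 SD under the median of all tested compounds, cut at about 3.7% in these data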;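 further: PTEN knockout HCT116 line with beta catenin targeted HCT116 as companion control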
H69AR inhibit – blocks growth of human H69AR lung tumor cells. H69AR lung tumor viability, ATP luminescence, 72 h; active compounds read low. viability, % at 10 µM. 85,000 compounds, 6% hits;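 active means viability at or below 40%; inactive means viability above 40%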;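 further: multidrug resistant small cell line overexpressing MRP-1 efflux transporter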
HUVEC inhibit – blocks proliferation of human endothelial cells; 86,000 compounds, 1.1% hits; viability, % at 10 µM (by protocol); HUVEC proliferation, CellTiter-Glo luminescence, 72 h; active compounds read low;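 active means viability at or below 30%; inactive means viability above 30%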
Large screens that a line does not name were inactive; ! = a repeat was not active.

N#CSCC(=O)N1c2ccccc2CCc2ccccc21	HCT116 bCat-KO 3.8, HCT116 PTEN-null 2.5 (no result: Lung fibro prol, H69AR inhibit, HUVEC inhibit)
CCN(CC)CCNC(=O)c1c(O)c2ccccc2n(Cc2ccccc2)c1=O	H69AR inhibit 27
O=C(OCC(=O)c1ccc([N+](=O)[O-])cc1)/C(=C\c1ccc(Cl)cc1)NC(=O)c1ccccc1	none (no result: Lung fibro prol, H69AR inhibit, HUVEC inhibit)
Cc1ccc(-c2nn(Cc3ccccc3)cc2C=O)cc1	none (no result: Lung fibro prol, H69AR inhibit, HUVEC inhibit)
CCCCCn1c(N)c(C(=O)NCc2cccs2)c2nc3ccccc3nc21	H69AR inhibit 32
CC(/C=N/NC(=O)c1n[nH]c2c1CCC2)=C\c1ccccc1	Lung fibro prol 45.9, H69AR inhibit 22.8
O=c1[nH]c(=O)n(CCC2=CCCCC2)c(O)c1C=NCc1cccnc1	none
C/C(=N\Nc1cccc2ccccc12)c1c(O)n(Cc2ccccc2)c(=O)[nH]c1=O	none (no result: Lung fibro prol, H69AR inhibit, HUVEC inhibit)
C=CCn1c(O)c(C(C)=NCc2cc(OC)cc(OC)c2)c(=O)[nH]c1=O	Lung fibro prol 48.1, H69AR inhibit 37.6, HUVEC inhibit 26.1
CC(C)OP(=O)(OC(C)C)C(O)c1ccccc1F (configuration not stated)	none (no result: Lung fibro prol, H69AR inhibit, HUVEC inhibit)
CCCS(=O)(=O)N1CCC(C(=O)N2CCC3(CC2)OCCO3)CC1	Lung fibro prol 42.2
c1ccc2c(c1)CSc1ccccc1C2C1=NCCN1 (configuration not stated)	none (no result: Lung fibro prol, H69AR inhibit, HUVEC inhibit)
O=C(COc1ccccc1)N1CCN(C/C=C/c2ccccc2)CC1	none
CC1CCCC(C)N1/N=C/c1c[nH]c2ccc(Br)cc12 (configuration not stated)	none (no result: Lung fibro prol, H69AR inhibit, HUVEC inhibit)
FC(F)(F)c1ccc2c(c1)N(CCCN1CCN(CCCl)CC1)c1ccccc1S2	H69AR inhibit 1.4
CCN1CCN(Cc2nnnn2C(C)(C)C)CC1	none
Cc1cc2c(C(C)C)c(O)c(O)c(C=O)c2c(O)c1-c1c(C)cc2c(C(C)C)c(O)c(O)c(C=O)c2c1O	Lung fibro prol 28.5!, HCT116 bCat-KO 4.8, HCT116 PTEN-null 1.9!, H69AR inhibit 0.6, HUVEC inhibit 3.0
CCOC(=O)C1=C(N)Oc2cc(C)oc(=O)c2C12C(=O)N1c3c(cccc32)C(C)=CC1(C)C (configuration not stated)	none
O=C(COc1ccc(Cl)cc1)N1CCN(C/C=C/c2ccccc2)CC1	H69AR inhibit 27.3
Cc1cccc(-n2c(/C=C/c3ccc([N+](=O)[O-])o3)nc3ccccc3c2=O)c1	HCT116 bCat-KO 0.8, HCT116 PTEN-null 0.6 (no result: Lung fibro prol, H69AR inhibit, HUVEC inhibit)
CC(=NCCCN1CCOCC1)c1c(O)n(Cc2ccccc2)c(=O)[nH]c1=O	none
CC12CCC(=O)C=C1CCC1C2CCC2(C)C(O)CCC12 (configuration not stated)	HUVEC inhibit 29.5
Cc1oc(C(=O)Nc2ccc(O)cc2)cc1COc1ccccc1	H69AR inhibit 29
CCCOC(=O)c1c(N)n(Cc2cccs2)c2nc3ccccc3nc12	none
CCOc1cccc(OCC)c2c(C)[n+](CC3CCCO3)c(C)c1-2 (configuration not stated)	H69AR inhibit 32

Compound activity deposited in PubChem by SRMLSC.
